46 sequences from the EternaBench riboswitch data can be followed below.

This data set has as its system MS2 coat protein. The data set can be described thus: apparent Kd, MS2 coat protein; higher = weaker binding; RNA-MaP array; theophylline 2 mM where present. The essentials: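 On Illumina sequencing-chip clusters, designs were transcribed by stalled E. coli RNA polymerase and titrated with SNAP-549-labelled MS2 coat protein (0.7 or 1.5 nM, doubling to 3 µM), without and then with constant ligand, in 100 mM Tris-HCl pH 7.5, 80 mM KCl, 4 mM MgCl2, BSA, DTT, yeast tRNA and Tween-20. Apparent Kd is the median of filtered per-cluster curve fits to green signal normalised to red-channel RNA signal and control-cluster median Fmax.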

Setting [1] is: designed as: OFF switch for theophylline, no ligand.
The mark [2] stands for this setting: ligand present: theophylline, designed as: OFF switch for theophylline.
Where [3] appears, read: designed as: ON switch for theophylline, no ligand.
The mark [4] stands for this setting: ligand present: theophylline, designed as: ON switch for theophylline.

As a reminder, the apparent Kd is a dissociation constant that holds for the conditions of the assay. With “UCAUAUUAGUGAGAUGUAAGGUAUCAUGAUACCAGUAGAUAAUUAUACCCUUGGCAGCAUAACAUGAGGAUCACCCAUGUACAUG”, the “apparent Kd” value was found to be 25.6 nM under setting [1] and 23.3 nM under setting [2].

As for “AUGUUUGUGUGAGAUACCAGUGAGGCCACAUGAGGAUCACCCAUGUCCCUCACUCCGGCCCACCCUUGGCAGCUCUUAUAGUAAA”, the “apparent Kd” value is, setting by setting: under setting [1], 9.5 nM; under setting [2], 39.4 nM.

Take “GCACCAGGUACGGAUACCAGCUGCUCGAGAUACAUGAGGAUCACCCAUGUGACCUGGUUUAGCCCUUGGCAGCUGUACCUGGUGC”: the “apparent Kd” value runs as follows: under setting [3], 15.8 nM; under setting [4], 9.98 nM.

Take “AAGCUGGGUGUAAAAUAAAUAAUCACUGAUACCAGACUAUGAGAUGUCCCUUGGCAGCAGAAACAUGAGGAUCACCCAUGUAAUA”: the “apparent Kd” value by setting is: under setting [1], 20.7 nM; under setting [2], 21.5 nM.

In the case of “ACAUGAGGAUCACCCAUGUUCCUCGCCGAUACCAGUGAAGAAGAACGCCCUUGGCAGCGGAAAGAGUAUUUUGGAGAUGAGGUAC”, the “apparent Kd” value runs as follows: under setting [1], 80.1 nM; under setting [2], 129 nM.

“AUAUGAUCAUACGAUACCAGAAAUGGUAUUCCUUUAUUUCUUACAUGAGGAUCACCCAUGUUCCCUUGGCAGCGUAUGAUCAUAU”: the “apparent Kd” value was 363 nM under setting [1] and 123 nM under setting [2].

Turning to “UUAUCUAUAUUCGAUACCAGUACCCUGGCCGCAAAUCCUAACAUGAGGAUCACCCAUGUGUACCCUUGGCAGCGGGUAUGGGUUU”, the “apparent Kd” value is, setting by setting: under setting [1], 23.2 nM; under setting [2], 88.8 nM.

For the sequence “UUGCAUAUCUUGGAUACCAGCACAUGAGGAUCACCCAUGUCCGCGGGAUAGCUCCAGAUGUGCCCUUGGCAGCCACAUGCACUUG”, the “apparent Kd” value by setting is: under setting [1], 10.2 nM; under setting [2], 26.4 nM.

As to “GAUGAUAUUGCAGAUACCAGACACAUGAGGAUCACCCAUGUCUCUGUGAUGUAGGAUUGUGUCCCUUGGCAGCUGCGAUAUCAUC”, the “apparent Kd” value by setting is: under setting [1], 229 nM; under setting [2], 91.3 nM.

Turning to “AAAUAAAUAACUGAUACCAGUGGACUGACAUGAGGAUCACCCAUGUUGGGUUUUGUUGUCCACCCUUGGCAGCGGGCAUAUAAAA”, the “apparent Kd” value came out at 24.8 nM under setting [1] and 66.9 nM under setting [2].

As for “UCACAUGAGGAUCACCCAUGUACAGGCGAUACCAGCCGUACAUUGGGCCCUUGGCAGCGCACCGAGACCUUUUAAAGCACUUCGG”, the “apparent Kd” value under setting [3] was found to be 35.1 nM and the “apparent Kd” value under setting [4] was found to be 121 nM.

For “AACCGAGGCUAUCCUCUAAGAAAAUGUGAUACCAGAAUAAUUUUAUUCCCUUGGCAGCAUGACAUGAGGAUCACCCAUGUGUCUU”, the “apparent Kd” value is, setting by setting: under setting [3], 187 nM; under setting [4], 151 nM.

In the case of “UUAGAUAUGACAGAUACCAGCGUGUUGUUGAACAUGAGGAUCACCCAUGUAGUGAUCGAGCGCCCUUGGCAGCUGGUGUGUUUGG”, the “apparent Kd” value was 161 nM under setting [3] and 181 nM under setting [4].

As to “GAUGAACUAUUCGAUACCAGACCACAUGAGGAUCACCCAUGUGUGUUUCGUCCUUAGCCGGUCCCUUGGCAGCGAAUAGUUUAUC”, the “apparent Kd” value runs as follows: under setting [1], 20.2 nM; under setting [2], 30.3 nM.

On to “ACAUGAGGAUCACCCAUGUGGCGUCUUGAUACCAGACGAGAAGUAGUCCCUUGGCAGCAAAUACAUGAGGAUCACCCAUGUAGGA”, for which the “apparent Kd” value runs as follows: under setting [1], 23.9 nM; under setting [2], 37.1 nM.

As to “ACACCGAAAGGUGCAUUUUCCUUUUCAGAUACCAGACUUUACGUUGUCCCUUGGCAGCUGUAUCACAUGAGGAUCACCCAUGUUG”, the “apparent Kd” value worked out at 16.4 nM under setting [3] and 17.6 nM under setting [4].

Consider “AACAUGAGGACGGAUACCAGUCACAUGAGGAUCACCCAUGUACAUGAGGAUCACCCAUGUGGCCCUUGGCAGCCGCAUGUGAUCA”, for which the “apparent Kd” value under setting [1] is 327 nM and the “apparent Kd” value under setting [2] came to 473 nM.

As to “ACGUCCGGGUUAAUCGUGGGCAUGGUCGAUACCAGUAUUUUAAUCUACCCUUGGCAGCGACAUGAGGAUCACCCAUGUGCGAUGA”, the “apparent Kd” value reads like this: under setting [1], 17 nM; under setting [2], 35.5 nM.

Regarding “CGUAUCGUAACUGAUACCAGUGUACUGACAUGAGGAUCACCCAUGUUGGGUUUUGUUGUACACCCUUGGCAGCAGAAUCGAUACG”, the “apparent Kd” value under setting [1] came to 67 nM and the “apparent Kd” value under setting [2] was determined as 103 nM.

In the case of “GAGCUGAUGUAGGGUGGAUAUCCUUGAGAUACCAGUACAGAAAUGUACCCUUGGCAGCUCUUCCUUACAUGAGGAUCACCCAUGU”, the “apparent Kd” value under setting [1] amounted to 18.7 nM and the “apparent Kd” value under setting [2] amounted to 23.1 nM.

Turning to “ACAUGAGGAUCACCCAUGUAAUGGCACGAUACCAGCUGAUCCCGUGGCCCUUGGCAGCGUCCGGUGUGGUCCGCCGGGUUGGAGC”, the “apparent Kd” value amounted to 21 nM under setting [3] and 39.3 nM under setting [4].

For the sequence “AGUGUUAUAACUGAUACCAGACUUGCGCUUAAACAUGAGGAUCACCCAUGUAAAAUGGUUGUCCCUUGGCAGCAGAAAAUACACA”, the “apparent Kd” value by setting is: under setting [3], 74.1 nM; under setting [4], 21.6 nM.

For the sequence “AUCCUCAAGAAUGAUACCAGACCAAACAUGAGGAUCACCCAUGUAUCAGGCAAUUGUUACGUCCCUUGGCAGCAUGUAAGCCGAC”, the “apparent Kd” value by setting is: under setting [3], 54.9 nM; under setting [4], 60.2 nM.

With “GCACCAGGUACGGAUACCAGCUGCCACAGUUACAUGAGGAUCACCCAUGUGAUAAAGUGUAGCCCUUGGCAGCUGUACCUGGUGC”, the “apparent Kd” value is 114 nM under setting [3] and 14.3 nM under setting [4].

Regarding “ACGUCCGGUUUACUCGUGGGCAUGGUCGAUACCAGUAUUUUAAUCUACCCUUGGCAGCGACAUGAGGAUCACCCAUGUGCGAAGA”, the “apparent Kd” value under setting [1] was found to be 23.5 nM and the “apparent Kd” value under setting [2] came out at 32.4 nM.

Regarding “AGCGACAUGCGUGAUACCAGCUACAUGAGGAUCACCCAUGUGAGUAGGAAACUACUGUGUAGCCCUUGGCAGCACAGUGCAUGUC”, the “apparent Kd” value runs as follows: under setting [1], 10.5 nM; under setting [2], 63.7 nM.

For the sequence “AUGUUUGUGUGAGAUACCAGUGAGGCCACAUGAGGAUCACCCAUGUCCCUCACUCCGGCCCACCCUUGGCAGCUCUUAUAGAAAA”, the “apparent Kd” value was 10 nM under setting [1] and 59.6 nM under setting [2].

With “CCUGCGUUUCUUUUCUUUCGCAGGAAUGAUACCAGUAGGGAAACCUACCCUUGGCAGCAUGGGACAUGAGGAUCACCCAUGUAAU”, the “apparent Kd” value is 439 nM under setting [3] and 89.3 nM under setting [4].

Consider “UCGUGUAAAACGGAUACCAGUGAGAAGGAUACAUGAGGAUCACCCAUGUGAGUUGAUCCACACCCUUGGCAGCUGUAUAUAUCUA”, for which the “apparent Kd” value came to 118 nM under setting [3] and 706 nM under setting [4].

Regarding “UAAAACAUGAGGAUCACCCAUGUAAAAGAUACCAGAGUGAUGAUCCUCCCUUGGCAGCUUAACGCUGAUUGAUUACAAUCAGCGA”, the “apparent Kd” value by setting is: under setting [3], 93.9 nM; under setting [4], 180 nM.

For the sequence “AGCCGAAACCUUGAUACCAGAUCAUGCUGCACAUGAGGAUCACCCAUGUCGUUAAACAUGGUCCCUUGGCAGCAAGUUAGGAUCU”, the “apparent Kd” value was determined as 76.4 nM under setting [3] and 23.9 nM under setting [4].

For the sequence “ACGUCACGUUUACUCGUGGUUUCGUUCGAUACCAGUAGCGAGAGUUACCCUUGGCAGCGACAUGAGGAUCACCCAUGUACGAAGA”, the “apparent Kd” value by setting is: under setting [1], 13.1 nM; under setting [2], 27.2 nM.

Consider “CAUACUUUAUCCUAUGAGCCUAUUUGUGAUACCAGCAUCUAAAUUUGCCCUUGGCAGCACUUACAUGAGGAUCACCCAUGUUUUA”, for which the “apparent Kd” value under setting [3] worked out at 26.8 nM and the “apparent Kd” value under setting [4] turned out to be 40.7 nM.

As to “UGGCAGCACCUCAUGUGCUGCCAAGGUGAUACCAGCAUCGAAAGAUGCCCUUGGCAGCACCAACAUGAGGAUCACCCAUGUAAUA”, the “apparent Kd” value runs as follows: under setting [3], 165 nM; under setting [4], 152 nM.

In the case of “AACCGAGGCUAUCCUCUCCGACUAUGUGAUACCAGAAUAAUUUUAUUCCCUUGGCAGCAUGACAUGAGGAUCACCCAUGUCUCUU”, the “apparent Kd” value under setting [3] was 15.8 nM and the “apparent Kd” value under setting [4] amounted to 20.7 nM.

For “GAAACGUAGGUGGAGCGGUGAAAUGGCGAUACCAGCGUGGAAACACGCCCUUGGCAGCGUUAGAACAUGAGGAUCACCCAUGUUU”, the “apparent Kd” value under setting [1] turned out to be 25.2 nM and the “apparent Kd” value under setting [2] stood at 112 nM.

On to “AGACAUGUAAGAUAAAUGACUUAUACAGAUACCAGACUGUCUAAUGUCCCUUGGCAGCUGCAUAACAUGAGGAUCACCCAUGUAA”, for which the “apparent Kd” value was 28 nM under setting [1] and 26.1 nM under setting [2].

For “UCGCAUUGCUCAGAUACCAGACAUGAGGAUCACCCAUGUACCAAGGUACCCGAAAGGAAUGUCCCUUGGCAGCUGAGCAAUGCGU”, the “apparent Kd” value was determined as 9.82 nM under setting [1] and 23.6 nM under setting [2].

As for “AGCCCUGUGCUAGAUACCAGCUACAUGAGGAUCACCCAUGUGCGUCAGGACUGACUGUGUAGCCCUUGGCAGCUACUCGCAUGUA”, the “apparent Kd” value under setting [1] was determined as 16.2 nM and the “apparent Kd” value under setting [2] turned out to be 30.9 nM.

As for “ACUAACUAUAGUGAUACCAGACGUACAUGAGGAUCACCCAUGUUACAUUCUUGGUUAAAAGUCCCUUGGCAGCACGAUAAGUUCG”, the “apparent Kd” value by setting is: under setting [1], 9.74 nM; under setting [2], 9.5 nM.

Regarding “ACGACGCAUAGUGAUACCAGUAGAACAUGAGGAUCACCCAUGUCUGUUAUGUACAAAUACUGCCCUUGGCAGCACUAUGCGUCAG”, the “apparent Kd” value is, setting by setting: under setting [3], 9.79 nM; under setting [4], 10.7 nM.

Take “GAUCCUCGUACGGAUACCAGCGACUAACAUGAGGAUCACCCAUGUGAUAAAGAAAAUAUUUGCCCUUGGCAGCCGAAUAGAUAGU”: the “apparent Kd” value came out at 72.7 nM under setting [3] and 34.9 nM under setting [4].

On to “GGCUGUUGCUCUUUGAAGCGGCAGCGUGAUACCAGAUGUAAGAGCGUCCCUUGGCAGCACGUUUACAUGAGGAUCACCCAUGUCA”, for which the “apparent Kd” value under setting [3] was determined as 211 nM and the “apparent Kd” value under setting [4] is 72.8 nM.

With “ACUAGUUGUGCAGAUACCAGACAUGAGGAUCACCCAUGUUUGGGAUCUAAUGAUCAUCCUGUCCCUUGGCAGCUGUACAUCUAGA”, the “apparent Kd” value is, setting by setting: under setting [1], 103 nM; under setting [2], 26.3 nM.

With “AAUAACAUGAGGAUCACCCAUGUAAAAGAUACCAGAGUGAUGAUCCUCCCUUGGCAGCUUAAACGCUAUUGAUUACAAUAGCGAA”, the “apparent Kd” value was found to be 41.5 nM under setting [3] and 144 nM under setting [4].

On to “AGAUCUUUCGAAAGAAGGAUAAUGGCUGAUACCAGAGACGAAAGUCUCCCUUGGCAGCAGUGCCAACAUGAGGAUCACCCAUGUA”, for which the “apparent Kd” value runs as follows: under setting [3], 170 nM; under setting [4], 39.7 nM.
